In ChEMBL document CHEMBL3044690, “Synthesis and herbicidal activity of 2-cyano-3-(2-chlorothiazol-5-yl)methylaminoacrylates” (2004):

What was measured:
Type in all cases: functional
[1] = tested on: Brassica napus; assay: Postemergence herbicidal activity against Brassica napus (oilseed rape) under greenhouse condition at 1.5 kg/ha applied after expansion of true leaf
Procedure, shortened: (§1)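 Seeds sown in 6-cm-diameter boxes of artificial mixed soil. Boxes were kept under plastic film until emergence to hold moisture, and plants were grown in a greenhouse. Above-ground fresh weight was weighed 10 days after treatment. Control efficiency is reported as percent inhibition.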

[2] = tested on: Medicago sativa; assay: Postemergence herbicidal activity against Medicago sativa (alfalfa) under greenhouse condition at 1.5 kg/ha applied after expansion of true leaf; procedure, shortened: as §1
[3] = tested on: Brassica napus; assay: Preemergence herbicidal activity against Brassica napus (oilseed rape) under greenhouse condition at 1.5 kg/ha applied immediately after seed planting; procedure, shortened: as §1
[4] = tested on: Amaranthus retroflexus; assay: Pre-emergence herbicidal activity against Amaranthus retroflexus under greenhouse condition at 1.5 kg/ha applied immediately after seed planting; procedure, shortened: as §1
[5] = tested on: Amaranthus retroflexus; assay: Post-emergence herbicidal activity against Amaranthus retroflexus under greenhouse condition at 1.5 kg/ha applied after expansion of true leaf; procedure, shortened: as §1
[6] = tested on: Medicago sativa; assay: Preemergence herbicidal activity against Medicago sativa (alfalfa) under greenhouse condition at 1.5 kg/ha applied immediately after seed planting; procedure, shortened: as §1
[7] = tested on: Amaranthus retroflexus; assay: (§2) Post-emergence herbicidal activity against Amaranthus retroflexus under greenhouse condition at […] applied after expansion of true leaf; procedure, shortened: as §1
[8] = tested on: Amaranthus retroflexus; assay: as §2; procedure, shortened: as §1; remark: listed apart in the source
[9] = tested on: Amaranthus retroflexus; assay: Post-emergence herbicidal activity against Amaranthus retroflexus under greenhouse condition at 750 g/ha applied after expansion of true leaf; procedure, shortened: as §1
[10] = tested on: Brassica napus; assay: Postemergence herbicidal activity against Brassica napus (oilseed rape) under greenhouse condition at 750 g/ha applied after expansion of true leaf; procedure, shortened: as §1
[11] = tested on: Brassica napus; assay: Postemergence herbicidal activity against Brassica napus (oilseed rape) under greenhouse condition at 375 g/ha applied after expansion of true leaf; procedure, shortened: as §1
[12] = tested on: Brassica napus; assay: Postemergence herbicidal activity against Brassica napus (oilseed rape) under greenhouse condition at 187.5 g/ha applied after expansion of true leaf; procedure, shortened: as §1
[13] = tested on: Brassica napus; assay: Postemergence herbicidal activity against Brassica napus (oilseed rape) under greenhouse condition at 150 g/ha applied after expansion of true leaf; procedure, shortened: as §1
[14] = tested on: Brassica napus; assay: Postemergence herbicidal activity against Brassica napus (oilseed rape) under greenhouse condition at 18.75 g/ha applied after expansion of true leaf; procedure, shortened: as §1
[15] = tested on: Brassica napus; assay: Postemergence herbicidal activity against Brassica napus (oilseed rape) under greenhouse condition at 37.5 g/ha applied after expansion of true leaf; procedure, shortened: as §1
[16] = tested on: Brassica napus; assay: Postemergence herbicidal activity against Brassica napus (oilseed rape) under greenhouse condition at 300 g/ha applied after expansion of true leaf; procedure, shortened: as §1
[17] = tested on: Brassica napus; assay: Postemergence herbicidal activity against Brassica napus (oilseed rape) under greenhouse condition at 75 g/ha applied after expansion of true leaf; procedure, shortened: as §1

SMILES | Activity [1] [%] | Activity [2] [%] | Activity [3] [%] | Activity [4] [%] | Activity [5] [%] | Activity [6] [%] | Activity [7] [%] | Activity [8] [%] | Activity [9] [%] | Activity [10] [%] | Activity [11] [%] | Activity [12] [%] | Activity [13] [%] | Activity [14] [%] | Activity [15] [%] | Activity [16] [%] | Activity [17] [%]
CCOCCOC(=O)/C(C#N)=C(\NCc1ccc(Cl)cc1)C(C)C | 96 | 28 | 0 | 52 | 94 | 0 |  |  |  |  |  |  |  |  |  |  | 
COCCOC(=O)/C(C#N)=C(/C)NCc1cnc(Cl)s1 | 100 | 26 | 78 | 45 | 81 | 0 |  |  |  |  |  |  |  |  |  |  | 
CCOCCOC(=O)/C(C#N)=C(\NCc1cnc(Cl)s1)SC | 100 | 49 | 40 | 76 | 78 | 28 | 48 | 41 | 91 | 100 | 57 | 48 |  |  |  |  | 
CCOCCOC(=O)/C(C#N)=C(/CC)NCc1cnc(Cl)s1 | 100 | 70 | 91 | 70 | 83 | 46 | 50 | 42 | 57 | 69 | 60 | 29 |  |  |  |  | 
CCOCCOC(=O)/C(C#N)=C(/C)NCc1cnc(Cl)s1 | 95 | 94 | 93 | 87 | 100 | 47 | 78 | 73 | 98 | 96 | 59 | 39 |  |  |  |  | 
CCOCCOC(=O)/C(C#N)=C(\NCc1cnc(Cl)s1)C(C)C | 100 | 19 | 96 | 54 | 96 | 16 | 81 | 67 | 100 | 100 | 100 | 100 | 100 | 15 | 52 | 100 | 98
